Screening results as filed in PubChem BioAssay.
MC4R antag cAMP: antagonists of human melanocortin 4 receptor (MC4R). MC4R-expressing cells, MTII-stimulated cAMP, LANCE TR-FRET. inhibition, % at 6.5 µM. hit rate 0.48% among 360,000. AID 540295;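 active = inhibition above its plate's cutoff, the mean of tested wells on that plate plus 3 SD, cut at about 29% in these data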
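Test system: U2OS cells stably expressing human melanocortin 4 receptor (MC4R); also added: Melanotan II challenge; compound: 6.5 µM single dose; timing: 30-min compound preincubation, 1-h Melanotan II challenge, 1-h detection, room temperature; signal: Eu-cAMP/anti-cAMP TR-FRET, emission 671 nm; repeats: one well per compound, no replicates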
MC4R ag barr: activates human MC4R beta-arrestin recruitment. P32245. U2OS MC4R beta-arrestin complementation, luminescence; percent of melanotan II response, DMSO zero. activation, % at 8.9 µM. hit rate 0.98% among 360,000;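 active = activation above a per-plate cutoff, the mean activation of sample wells on that plate plus 3 SD, cut at about 8% in these data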
TMEM16A inh: inhibitors of mouse TMEM16A calcium-activated chloride channel | AID 588511 | HEK293 TMEM16A/YFP iodide influx fluorescence, ionomycin | Q8BHY3 | normalized B-score (activity score, 25-100; higher = stronger inhibition) at 10 µM | hit rate 1.2% among 310,000;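 active = ratio plate-corrected score three or more library SD toward inhibition, starting fluorescence score within five deviations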;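 also: score derived from kinetic fluorescence span divided by baseline fluorescence per well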
Target sequence (Q8BHY3 whole entry, looked up): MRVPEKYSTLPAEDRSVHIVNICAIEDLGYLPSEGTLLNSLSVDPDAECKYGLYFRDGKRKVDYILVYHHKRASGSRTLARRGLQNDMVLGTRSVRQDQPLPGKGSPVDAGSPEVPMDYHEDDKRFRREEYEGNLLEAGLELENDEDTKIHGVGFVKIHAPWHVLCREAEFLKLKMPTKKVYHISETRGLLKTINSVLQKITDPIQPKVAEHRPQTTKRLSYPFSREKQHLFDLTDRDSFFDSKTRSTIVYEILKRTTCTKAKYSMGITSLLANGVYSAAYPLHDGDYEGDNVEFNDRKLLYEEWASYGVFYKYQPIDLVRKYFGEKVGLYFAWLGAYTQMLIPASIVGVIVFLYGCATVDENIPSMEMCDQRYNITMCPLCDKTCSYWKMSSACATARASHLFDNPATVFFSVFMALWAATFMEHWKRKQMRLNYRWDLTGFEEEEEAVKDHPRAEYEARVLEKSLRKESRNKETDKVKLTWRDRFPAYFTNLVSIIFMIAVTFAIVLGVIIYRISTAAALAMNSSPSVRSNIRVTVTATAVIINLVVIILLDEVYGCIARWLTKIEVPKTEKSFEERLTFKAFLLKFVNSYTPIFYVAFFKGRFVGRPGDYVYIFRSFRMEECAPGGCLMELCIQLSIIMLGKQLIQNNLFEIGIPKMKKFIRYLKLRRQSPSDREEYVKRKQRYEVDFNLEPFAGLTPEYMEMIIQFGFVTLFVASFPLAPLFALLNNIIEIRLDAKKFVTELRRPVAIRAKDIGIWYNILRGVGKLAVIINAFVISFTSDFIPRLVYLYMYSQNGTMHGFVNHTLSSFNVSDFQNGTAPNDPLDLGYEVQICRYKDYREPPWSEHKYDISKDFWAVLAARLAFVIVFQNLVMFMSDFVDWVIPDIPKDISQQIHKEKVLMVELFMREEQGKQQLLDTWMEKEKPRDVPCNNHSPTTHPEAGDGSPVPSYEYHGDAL
CSC inhib: cancer stem cell inhibition. inhibition, % at 7.5 µM. AID 2717. hit rate 1.1% among 300,000. cancer stem cell-like cells viability, luminescence; in the data active = inhibition above about 75%; tested in HMLE shEcad cells
TMEM16A act: activators or potentiators of mouse TMEM16A chloride channel | Q8BHY3 | HEK293 TMEM16A/YFP-H148Q/I152L, iodide quench fluorescence; active compounds read low | B-score at 10 µM | hit rate 0.3% among 340,000 | AID 623877;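 active = fluorescence-ratio B-score plate-corrected deviation score at least 3 library SD below zero, with starting fluorescence score within 5 deviations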;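 also: channel opened by trigger with iodide after compound preincubation; score built on the fluorescence ratio of max minus min over baseline; more negative score means more quench and so TMEM16A activation or potentiation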
Beta apoptosis: beta cell apoptosis inhibition; INS-1E cytokine-induced death, ATP luminescence, 48 h; percent of positive-control rescue, neutral wells zero; protection from apoptosis, % (no concentration beside the values); hit rate 0.8% among 300,000;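 active = Every replicate reaches about 75%, or at least half do and their mean reaches it too, limit read from the data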;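 also: higher means more ATP so stronger rescue from cytokine killing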
Numbers stand for hits; 0 = inactive; ? = inconclusive; - = no result shown. Rows were chosen to be rich in hits. Some 3.8% of all compounds tested hit in one or more screens of this group.

SMILES	MC4R antag cAMP	MC4R ag barr	TMEM16A inh	CSC inhib	TMEM16A act	Beta apoptosis
NC(CCCCc1ccccc1)c1cccc2ccccc12 (stereo unspecified)	-	-	25	0	-	0
CC(C)[C@H](NC(=O)c1ccccc1F)C(=O)Nc1ccc(F)c(F)c1	0	0	0	0	0	0
COc1ccc(NC(=O)c2cccc(S(=O)(=O)NCc3ccccc3)c2)cc1S(N)(=O)=O	0	0	-	-	0	0
CC(=O)N1CCn2c3c(c4cc(C)ccc42)CCCC31 (stereo unspecified)	0	0	0	0	0	0
COc1ccc(OC)c(CCNC(=O)Cn2sc3nc(C)cc(C)c3c2=O)c1	-	-	25	0	-	-
O=C(Nc1cccnc1)c1ccc([N+](=O)[O-])s1	0	0	-	0	0	78
Cc1cc(C)n(C(=O)/C(C#N)=N/Nc2cc(Cl)cc(Cl)c2)n1	0	0	100	0	0	0
CCOc1cc(O)c(-c2[nH]ncc2-c2nc(C)cs2)cc1CC	0	0	25	0	0	0
O=C(CCc1ccncc1)N1CCCC(Nc2ccc(F)c(F)c2)C1 (stereo unspecified)	0	0	0	0	0	0
O=C(NCc1cccnc1)c1ccc(S(=O)(=O)N2CCCCC2)cc1	0	0	0	0	0	-
CC(C)CC(N)c1csc(NC(=O)Nc2ccccc2Cc2ccccc2)n1 (stereo unspecified)	0	0	-	-	-	-
C/C(=N/NC(=O)c1cccs1)c1c(C)[nH]n(-c2nc3ccccc3s2)c1=O	0	0	0	0	0	79.5
CN(C)c1ccc(/C=N/NC(=O)c2nnn(-c3nonc3N)c2CN(C)c2ccccc2)cc1	0	8.5	0	0	0	0
COc1cc(-c2noc(C)c2C#Cc2ccccn2)cc(OC)c1OC	0	0	0	82.4	0	0
CS(=O)(=O)Nc1cccc2cccnc12	0	0	0	0	0	0
CN(C)CCCN(C(=O)c1ccc(S(=O)(=O)N2CCc3ccccc32)cc1)c1nc2ccc(F)cc2s1	0	0	0	0	0	0
O=C(O)c1cccc(NC(=S)N/N=C/c2ccccc2OCc2ccc(Br)cc2)c1	0	0	25	0	0	0
O=C(NC(C(=O)N/N=C/c1ccncc1)c1n[nH]c(=O)c2ccccc12)c1ccccc1 (stereo unspecified)	0	0	0	0	0	0
COc1ccc(C(=O)C2CCCN(Cc3ccc4nonc4c3)C2)cc1F (stereo unspecified)	0	0	25	0	0	0
CCN(C(=O)CN1C(=O)COc2ccc(S(=O)(=O)N3CCCCCC3)cc21)c1cccc(C)c1	0	0	0	0	0	0
CCc1c(C2(O)CCCCC2)[nH]c2ccc(C(F)(F)F)cc12	0	0	0	84	0	0
CCN1C[C@@H]2[C@@H]3C(=O)N(C)C(=O)[C@@H]3[C@](Cc3ccccc3)(C1=O)N2C(=O)c1ccc(Br)cc1	0	0	-	-	0	-
COC(=O)c1cc(S(=O)(=O)N2CCN(c3cccc(Cl)c3)CC2)c[nH]1	0	9.1	0	0	0	0
O=C(Nc1ccc(S(=O)(=O)N2CCCC2)cc1)C1CCCCC1	0	0	0	-	0	0
COC(=O)c1cccc(NC(=S)Nc2ccc(Cl)c(Cl)c2)c1	0	0	100	0	0	0
SMILES	MC4R antag cAMP	MC4R ag barr	TMEM16A inh	CSC inhib	TMEM16A act	Beta apoptosis
CC(=O)NC(C)(c1ccccc1)c1nc(-c2csc3ccccc23)cs1 (stereo unspecified)	0	0	-	-	-	-
O=S(=O)(c1ccccc1)c1nc(Nc2cccc(O)c2)sc1Cl	0	0	100	0	0	-
CC(C)CC(=O)/C(=C\c1ccc(Cl)cc1Cl)n1cncn1	0	0	-	-	-7.1	-
CCn1c(=S)sc2c(=O)n(CC(=O)Nc3ccc(Cl)cc3)c(C)nc21	0	8.6	0	0	0	0
O=S(=O)(c1ccc(NC(=S)NCc2cccnc2)cc1)N1CCCCC1	0	0	0	138.8	0	126.2
O=C(CSc1ccncc1)Nc1ccc2ccccc2c1	0	0	0	0	0	0
Cc1ccc(NC(=O)COc2cccc3c2OC(C)(C)C3)c(O)c1	0	0	-	-	0	0
Cc1ccc2nc(-c3ccccn3)c(Nc3ccccc3C)n2c1	0	0	0	?	0	101.0
Cc1ccc(NC(=O)CCC(=O)N/N=C/c2ccccc2O)cc1	0	0	0	0	0	0
O=C(CN1C(=O)S/C(=C\C=C\c2ccccc2)C1=O)Nc1ccc(O)cc1	0	0	0	79.2	0	0
COc1ccc(S(=O)(=O)N2CCCOC2CNC(=O)C(=O)NCCCn2ccnc2)cc1OC (stereo unspecified)	0	0	0	0	0	0
COc1ccc(CN(C(=O)c2snc(C(N)=O)c2N)C(C(=O)NC2CCCC2)c2ccc(OC)c(OC)c2)cc1 (stereo unspecified)	0	0	0	0	0	0
O=C(Oc1coc(CSc2nnc(NC(=O)c3cccs3)s2)cc1=O)c1ccccc1	0	0	0	86	0	0
Cc1ccc(NC(=O)c2c(Cl)nc3ccccn23)cc1	0	0	0	0	-6.1	0
CC1CCN(Cc2c(C(=O)N/N=C/c3cc(Cl)ccc3O)nnn2-c2nonc2N)CC1	0	0	0	-	0	88
O=C(NCCC1=CCCCC1)c1ccc(Cl)c(S(=O)(=O)N2CCCCC2)c1	0	0	25	0	0	0
Cc1cc(C)c2sc(N(CCCN(C)C)C(=O)c3ccc(S(=O)(=O)N4CCCc5ccccc54)cc3)nc2c1	0	0	0	101	0	-
Cc1ccc(C(=O)N[C@@H](Cc2ccccc2)C(=O)N2CCC3(CC2)NCCc2[nH]cnc23)cc1C	0	0	0	0	-49.6	0
COc1ccccc1-c1nnc2sc(-c3cc4ccccc4o3)nn12	0	0	100	0	0	0
O=C(c1ccc(=O)[nH]c1)N1CCN(S(=O)(=O)c2ccc3ccccc3c2)CC1	0	0	-	0	0	0
CC(=O)Nc1cccc(-c2csc(C(O)c3ccccc3)n2)c1 (stereo unspecified)	0	0	-	-	-	-
O=C(CCN1C(=O)/C(=C/c2ccc(F)cc2)SC1=S)NNC(=O)c1cccnc1	0	0	0	0	0	0
O=[N+]([O-])c1ccc(-[n+]2ccc3ccccc3c2)c([N+](=O)[O-])c1	0	0	0	121	0	109
COc1ccc(-c2nnc3ccc(SC(C(C)=O)C(C)=O)nn23)cc1OC	0	0	0	0	0	0
C[C@H](CO)N1C[C@H](C)[C@@H](CN(C)S(C)(=O)=O)OCc2cnnn2CCCC1=O	0	0	-	-	-	-
Cc1ccc(C(=O)Nc2ncc(Cc3ccc(F)cc3)s2)o1	0	0	0	120.1	0	0
Cc1cc(=O)n2nc(N3CCCC(C(=O)N4CCc5ccccc54)C3)sc2n1 (stereo unspecified)	0	0	0	0	0	0
CCCCCCCCn1ccc(=N)cc1	0	0	0	0	0	130
Cc1ccc(Cn2c(O)c(N=O)c3ccccc32)cc1	0	0	0	0	0	0
